Source: ChEMBL document CHEMBL2202989, “New adamantane phenylalkylamines with σ-receptor binding affinity and anticancer activity, associated with putative antagonism of neuropathic pain” (J Med Chem, 2012)
Calls of active or inactive are those of the source. No cut-off for these calls is given here.

Key:
[1] = system: BXPC-3; assay: Cell cycle arrest in human BxPC3 cells assessed as accumulation at G2 phase at 15 uM after 24 hrs using propidium iodide staining by FACS analysis (reference value: 12 %); assay type: functional
Procedure, shortened: (§1)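 Cells were plated 24 h before treatment and exposed for 24 h at final 0.5, 5, 15 and 50 μM in 0.5% DMSO, against vehicle-treated controls. Cells were then trypsinised and fixed in cold ethanol for 3 h at 4 °C. They were stained in a mix of RNase (200 μg/mL) and PI (1 mg/mL) for 45 min at room temperature in the dark. Flow cytometry used 488 nm excitation and 10 000 gated cells. Phase percentages were assigned from DNA content.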

[2] = system: Mus musculus; assay: Analgesic activity in CD1 mouse neuropathic pain model assessed as reduction in paw licking time at 100 mg/kg, po administered 1 hr prior to formalin challenge in presence of paclitaxel; assay type: functional, organism-based; design: dose 100 mg/kg
Procedure, shortened: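 CD1 male mice (34−40 g), free access to food and water, were given paclitaxel 6 mg/kg ip once in saline on day 0. On day 14 the test compound was given orally 1 h before formalin was injected into the hind paw. Time spent licking and biting the injected paw and leg was recorded at 0−5 and 35−40 min after formalin.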

[3] = system: BXPC-3; assay: Cell cycle arrest in human BxPC3 cells assessed as accumulation at G1 phase at 5 uM after 24 hrs using propidium iodide staining by FACS analysis (reference value: 41 %); assay type: functional; procedure, shortened: as §1
[4] = system: Mus musculus; assay: Toxicity in SCID mouse assessed as mortality at 40 to 55 mg/kg, ip for 2 to 3 weeks; assay type: organism-based; design: route intraperitoneal; settings: in vivo
Procedure, shortened: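 CD-1 (male and female) and SCID mice dosed ip at 40−55 mg/kg in 5% Tween 80 for chronic 2−3 week regimens. Deaths and body weight loss compared with vehicle (Tween 80 or Cremophor) and reference-drug groups. Weight loss, neurological, behavioral and dietary changes recorded as toxicity signs.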

[5] = Growth inhibition of human MSC cells after 48 hrs by SRB assay; assay type: cell-based
Procedure, shortened: (§2)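 Cells grown in RPMI 1640 with 5% heat-inactivated FCS, 2 mM L-glutamine and antibiotics, 37 °C, 5% CO2. Seeded at 3500–30000 cells/well and left 24 h before dosing. DMSO solutions added at 10-fold dilutions from 100 to 0.01 μM for 48 h. Cells TCA-fixed and SRB-stained, absorbance read at 540 nm; GI50 derived against the time-zero plate.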

[6] = system: OVCAR-5; assay: Growth inhibition of human OVCAR5 cells after 48 hrs by SRB assay; assay type: functional; settings: OVCAR-5, 48 h; procedure, shortened: as §2
[7] = system: DU-145; assay: Growth inhibition of human DU145 cells after 48 hrs by SRB assay; assay type: functional; settings: DU-145, 48 h; procedure, shortened: as §2
[8] = Displacement of [3H]1,3-di-otolylguanidine from sigma 2 receptor in rat cerebral cortex membranes; assay type: cell membranes, Membrane
Procedure, shortened: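 Rat cerebral cortex membranes incubated with 5 nM [3H]DTG plus 300 nM (+)-pentazocine to mask σ1 sites, together with a range of test concentrations, 2 h at 22 °C in Tris-HCl, pH 7.4. Nonspecific binding defined with 10 μM haloperidol.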

[9] = biological target: Sigma non-opioid intracellular receptor 1 (Homo sapiens, UniProt Q99720); assay: Displacement of [3H]-(+)-pentazocine from sigma 1 receptor in human Jurkat cell membrane; assay type: cell membranes
Sigma non-opioid intracellular receptor 1, sequence (Q99720 whole entry): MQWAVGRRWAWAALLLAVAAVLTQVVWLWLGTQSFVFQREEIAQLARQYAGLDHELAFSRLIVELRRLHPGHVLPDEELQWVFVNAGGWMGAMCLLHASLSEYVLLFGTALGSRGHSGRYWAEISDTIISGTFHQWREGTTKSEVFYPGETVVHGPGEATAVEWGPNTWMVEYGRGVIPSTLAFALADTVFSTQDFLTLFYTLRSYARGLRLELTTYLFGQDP
Procedure, shortened: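 Jurkat cell membranes incubated with 8 nM [3H](+)-pentazocine and a range of test concentrations for 2 h at 22 °C in Tris-HCl buffer, pH 7.4. Nonspecific binding defined with 10 μM haloperidol. Run in triplicate.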

[10] = system: PC-3; assay: Induction of apoptosis in human PC3 cells assessed as cleaved caspase3 containing cells at 15 uM by antibody-based FACS analysis (reference value: 3.2 %); assay type: functional
[11] = system: PC-3; assay: Induction of apoptosis in human PC3 cells assessed as cleaved caspase3 containing cells at 50 uM by antibody-based FACS analysis (reference value: 3.2%); assay type: functional
[12] = system: IGROV-1; assay: Induction of apoptosis in human IGROV1 cells assessed as cleaved caspase3 containing cells at 15 uM by antibody-based FACS analysis (reference value: 3.9 %); assay type: functional
[13] = system: IGROV-1; assay: Induction of apoptosis in human IGROV1 cells assessed as cleaved caspase3 containing cells at 5 uM by antibody-based FACS analysis (reference value: 3.9 %); assay type: functional
[14] = system: PC-3; assay: Induction of apoptosis in human PC3 cells assessed as healthy cells at 0.5 uM using annexin V/7-AAD by FACS analysis (reference value: 91 %); assay type: functional
[15] = system: IGROV-1; assay: Induction of apoptosis in human IGROV1 cells assessed as early apoptosis at 15 uM using annexin V/7-AAD by FACS analysis (reference value: 9 %); assay type: functional
[16] = system: BXPC-3; assay: Induction of apoptosis in human BxPC3 cells assessed as total apoptotic death at 50 uM using annexin V/7-AAD by FACS analysis (reference value: 18 %); assay type: functional
Procedure, shortened: (§3)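 Cells plated 24 h before treatment, then exposed 24 h to 0.5, 5, 15 or 50 μM compound (final DMSO 0.5%); vehicle controls included. Cells scraped and stained with annexin V-FITC and 7-AAD for 15 min on ice in the dark. Flow cytometry with 488 nm excitation, 10,000 gated cells. Early apoptosis was annexin V+/7-AAD−, late was annexin V+/7-AAD+.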

[17] = system: BXPC-3; assay: Induction of apoptosis in human BxPC3 cells assessed as total apoptotic death at 0.5 uM using annexin V/7-AAD by FACS analysis (reference value: 18 %); assay type: functional; procedure, shortened: as §3
[18] = system: BXPC-3; assay: Induction of apoptosis in human BxPC3 cells assessed as late apoptosis at 15 uM using annexin V/7-AAD by FACS analysis (reference value: 9 %); assay type: functional
[19] = system: BXPC-3; assay: Induction of apoptosis in human BxPC3 cells assessed as healthy cells at 0.5 uM using annexin V/7-AAD by FACS analysis (reference value: 79 %); assay type: functional
[20] = system: PC-3; assay: Cell cycle arrest in human PC3 cells assessed as accumulation at G2 phase at 50 uM after 24 hrs using propidium iodide staining by FACS analysis (reference value: 12 %); assay type: functional
[21] = system: PC-3; assay: Cell cycle arrest in human PC3 cells assessed as accumulation at S phase at 0.5 uM after 24 hrs using propidium iodide staining by FACS analysis (reference value: 42 %); assay type: functional
[22] = system: PC-3; assay: Cell cycle arrest in human PC3 cells assessed as accumulation at G1 phase at 50 uM after 24 hrs using propidium iodide staining by FACS analysis (reference value: 36 %); assay type: functional
[23] = system: IGROV-1; assay: Cell cycle arrest in human IGROV1 cells assessed as accumulation at G2 phase at 50 uM after 24 hrs using propidium iodide staining by FACS analysis (reference value: 19 %); assay type: functional
[24] = system: IGROV-1; assay: Cell cycle arrest in human IGROV1 cells assessed as accumulation at G2 phase at 15 uM after 24 hrs using propidium iodide staining by FACS analysis (reference value: 19 %); assay type: functional
[25] = system: IGROV-1; assay: Cell cycle arrest in human IGROV1 cells assessed as accumulation at sub G1 phase at 0.5 uM after 24 hrs using propidium iodide staining by FACS analysis (reference value: 4 %); assay type: functional
[26] = system: BXPC-3; assay: Cell cycle arrest in human BxPC3 cells assessed as accumulation at >G2/M phase at 0.5 uM after 24 hrs using propidium iodide staining by FACS analysis (reference value: 6 %); assay type: functional; procedure, shortened: as §1
[27] = read-out: LC50 (the source's name)

CN1CCN(CCCc2ccc(C(c3ccccc3)C34CC5CC(CC(C5)C3)C4)cc2)CC1 (stereo not given)
Activity [1]: 12%
Activity [2]: Active
Activity [3]: 53%
Activity [4]: Non-toxic
TGI [5]: 30.9 µM
GI50 [6]: 3.6 µM
TGI [6]: 6.9 µM
CC50 [6, 27]: 0.0102 µM
GI50 [7]: 3.77 µM
TGI [7]: 7.11 µM
CC50 [7, 27]: 0.1 µM
IC50 [8]: 0.085 µM
IC50 [9]: 0.0481 µM
Activity [10]: 2.5%
Activity [11]: 4%
Activity [12]: 61.4%
Activity [13]: 12.6%
Activity [14]: 95%
Activity [15]: 37%
Activity [16]: 46%
Activity [17]: 17%
Activity [18]: 26%
Activity [19]: 82%
Activity [20]: 11%
Activity [21]: 38%
Activity [22]: 29%
Activity [23]: 10%
Activity [24]: 27%
Activity [25]: 4%
Activity [26]: 7%
